Results reported in ChEMBL document CHEMBL5724801, “EUbOPEN Chemogenomics Library - Multiplex” (2024).
Where “and” joins values, the source holds several entries; their conditions need not be identical. Equal entries are not always repeated.

System: U2OS
Assay: Multiplex assay against U2OS
Type: toxicity, cell-based
Conditions: human
How it was run: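 Live cells were stained at seeding with Hoechst33342, BioTracker Green Microtubule Cytoskeleton Dye, MitoTracker Red and Annexin V Alexa Fluor 680. Following compound addition, they were imaged on a CQ1 microscope at 37°C and 5% CO2 and gated by CellPathfinder machine learning into Hoechst high-intensity objects or normal cells, with normal cells split into healthy, pyknosed or fragmented nuclei and pyknosed cells into mitotic or apoptotic. Tubulin, mitochondrial-mass and membrane-permeability phenotypes are per cents of healthy-nucleus cells.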

[1] = 12 h, 1 µM, compound concentration 1 uM
[2] = 12 h, 10 µM, compound concentration 10 uM
[3] = 24 h, 1 µM, compound concentration 1 uM
[4] = 24 h, 10 µM, compound concentration 10 uM
[5] = 48 h, 1 µM, compound concentration 1 uM
[6] = 48 h, 10 µM, compound concentration 10 uM

C=C(C)[C@H]1CN[C@H](C(=O)O)[C@H]1CC(=O)O [KAINIC ACID]
Population Apoptotic (%) [1]: 30.91% and 58.82% | Population Fragmented Nuclei (%) [1]: 1.23% and 1.12% | Population Healthy Nuclei (%) [1]: 87.5% and 89.39% | Population Hoechst High Intensity Objects (%) [1]: 0% | Population Membrane Permeable-Phenotype (%) [1]: 1.41% and 1.88% | Population Mitochondria Different-Phenotype (%) [1]: 0.23% and 4.38% | Population Mitotic Cells (%) [1]: 69.09% and 41.18% | Population Normal (%) [1]: 100% | Population Pyknosed Nuclei (%) [1]: 11.27% and 9.5% | Population Tubulin-Different-Phenotype (%) [1]: 0.7% and 0.62% | Total Cell Count [1]: 488 and 179 | Population Apoptotic (%) [2]: 57.14% and 30.77% | Population Fragmented Nuclei (%) [2]: 0.95% and 4.3% | Population Healthy Nuclei (%) [2]: 89.13% and 81.72% | Population Hoechst High Intensity Objects (%) [2]: 0% | Population Membrane Permeable-Phenotype (%) [2]: 0.27% and 3.29% | Population Mitochondria Different-Phenotype (%) [2]: 0.27% and 4.61% | Population Mitotic Cells (%) [2]: 42.86% and 69.23% | Population Normal (%) [2]: 100% | Population Pyknosed Nuclei (%) [2]: 9.93% and 13.98% | Population Tubulin-Different-Phenotype (%) [2]: 0.53% and 0% | Total Cell Count [2]: 423 and 186 | Population Apoptotic (%) [3]: 37.88% and 41.38% | Population Fragmented Nuclei (%) [3]: 1.93% and 1.32% | Population Healthy Nuclei (%) [3]: 88.3% and 85.96% | Population Hoechst High Intensity Objects (%) [3]: 0% | Population Membrane Permeable-Phenotype (%) [3]: 0.84% and 3.06% | Population Mitochondria Different-Phenotype (%) [3]: 0.17% and 5.61% | Population Mitotic Cells (%) [3]: 62.12% and 58.62% | Population Normal (%) [3]: 100% | Population Pyknosed Nuclei (%) [3]: 9.78% and 12.72% | Population Tubulin-Different-Phenotype (%) [3]: 0.5% and 0.51% | Total Cell Count [3]: 675 and 228 | Population Apoptotic (%) [4]: 43.86% and 44.44% | Population Fragmented Nuclei (%) [4]: 0.5% and 1.63% | Population Healthy Nuclei (%) [4]: 90.02% and 91.02% | Population Hoechst High Intensity Objects (%) [4]: 0% | Population Membrane Permeable-Phenotype (%) [4]: 0.37% and 1.79% | Population Mitochondria Different-Phenotype (%) [4]: 0% and 2.69% | Population Mitotic Cells (%) [4]: 56.14% and 55.56% | Population Normal (%) [4]: 100% | Population Pyknosed Nuclei (%) [4]: 9.48% and 7.35% | Population Tubulin-Different-Phenotype (%) [4]: 0.92% and 0.9% | Total Cell Count [4]: 601 and 245 | Population Apoptotic (%) [5]: 36.05% and 33.33% | Population Fragmented Nuclei (%) [5]: 2.72% and 1.63% | Population Healthy Nuclei (%) [5]: 90.38% and 86.14% | Population Hoechst High Intensity Objects (%) [5]: 0% | Population Membrane Permeable-Phenotype (%) [5]: 0.98% and 1.89% | Population Mitochondria Different-Phenotype (%) [5]: 0.44% and 1.89% | Population Mitotic Cells (%) [5]: 63.95% and 66.67% | Population Normal (%) [5]: 100% | Population Pyknosed Nuclei (%) [5]: 6.89% and 12.23% | Population Tubulin-Different-Phenotype (%) [5]: 0.62% and 0.95% | Population Apoptotic (%) [6]: 44.57% and 57.89% | Population Fragmented Nuclei (%) [6]: 3.7% and 0.47% | Population Healthy Nuclei (%) [6]: 88.18% and 90.59% | Population Hoechst High Intensity Objects (%) [6]: 0% | Population Membrane Permeable-Phenotype (%) [6]: 0.8% and 2.08% | Population Mitochondria Different-Phenotype (%) [6]: 0.2% and 2.08% | Population Mitotic Cells (%) [6]: 55.43% and 42.11% | Population Normal (%) [6]: 100% | Population Pyknosed Nuclei (%) [6]: 8.11% and 8.94% | Population Tubulin-Different-Phenotype (%) [6]: 0.7% and 1.3% | Total Cell Count [6]: 1134 and 425

CCCCCCNC(=O)Nc1ccc(S(=O)(=O)Nc2ccc(CCNC[C@H](O)COc3ccc(O)cc3)cc2)cc1 [L-755507]
Population Apoptotic (%) [1]: 86% and 100% | Population Fragmented Nuclei (%) [1]: 22% and 18% | Population Healthy Nuclei (%) [1]: 67% and 75% | Population Hoechst High Intensity Objects (%) [1]: 4% and 0% | Population Membrane Permeable-Phenotype (%) [1]: 4% and 10% | Population Mitochondria Different-Phenotype (%) [1]: 4% and 1% | Population Mitotic Cells (%) [1]: 13% and 0% | Population Normal (%) [1]: 95% and 99% | Population Pyknosed Nuclei (%) [1]: 9% and 5% | Population Tubulin-Different-Phenotype (%) [1]: 4% and 5% | Total Cell Count [1]: 231 and 120 | Population Apoptotic (%) [2]: 60% and 72% | Population Fragmented Nuclei (%) [2]: 31% and 19% | Population Healthy Nuclei (%) [2]: 59% and 72% | Population Hoechst High Intensity Objects (%) [2]: 3% and 2% | Population Membrane Permeable-Phenotype (%) [2]: 13% and 19% | Population Mitochondria Different-Phenotype (%) [2]: 11% and 15% | Population Mitotic Cells (%) [2]: 40% and 27% | Population Normal (%) [2]: 96% and 97% | Population Pyknosed Nuclei (%) [2]: 9% and 8% | Population Tubulin-Different-Phenotype (%) [2]: 10% and 15% | Total Cell Count [2]: 282 and 140 | Population Apoptotic (%) [3]: 83% and 92% | Population Fragmented Nuclei (%) [3]: 22% and 23% | Population Healthy Nuclei (%) [3]: 66% and 67% | Population Hoechst High Intensity Objects (%) [3]: 4% and 2% | Population Membrane Permeable-Phenotype (%) [3]: 5% and 11% | Population Mitochondria Different-Phenotype (%) [3]: 5% and 1% | Population Mitotic Cells (%) [3]: 16% and 7% | Population Normal (%) [3]: 95% and 97% | Population Pyknosed Nuclei (%) [3]: 11% and 9% | Population Tubulin-Different-Phenotype (%) [3]: 3% and 5% | Total Cell Count [3]: 285 and 143 | Population Apoptotic (%) [4]: 85% and 88% | Population Fragmented Nuclei (%) [4]: 25% and 14% | Population Healthy Nuclei (%) [4]: 65% and 79% | Population Hoechst High Intensity Objects (%) [4]: 2% | Population Membrane Permeable-Phenotype (%) [4]: 7% and 9% | Population Mitochondria Different-Phenotype (%) [4]: 4% and 5% | Population Mitotic Cells (%) [4]: 14% and 11% | Population Normal (%) [4]: 97% | Population Pyknosed Nuclei (%) [4]: 9% and 6% | Population Tubulin-Different-Phenotype (%) [4]: 3% and 6% | Total Cell Count [4]: 307 and 149 | Population Apoptotic (%) [5]: 78% and 91% | Population Fragmented Nuclei (%) [5]: 14% and 26% | Population Healthy Nuclei (%) [5]: 74% and 61% | Population Hoechst High Intensity Objects (%) [5]: 1% and 4% | Population Membrane Permeable-Phenotype (%) [5]: 6% and 12% | Population Mitochondria Different-Phenotype (%) [5]: 3% and 5% | Population Mitotic Cells (%) [5]: 21% and 8% | Population Normal (%) [5]: 98% and 95% | Population Pyknosed Nuclei (%) [5]: 11% and 12% | Population Tubulin-Different-Phenotype (%) [5]: 3% and 6% | Total Cell Count [5]: 422 and 188 | Population Apoptotic (%) [6]: 80% and 94% | Population Fragmented Nuclei (%) [6]: 19% and 13% | Population Healthy Nuclei (%) [6]: 70% and 78% | Population Hoechst High Intensity Objects (%) [6]: 2% and 1% | Population Membrane Permeable-Phenotype (%) [6]: 7% | Population Mitochondria Different-Phenotype (%) [6]: 2% and 3% | Population Normal (%) [6]: 97% and 98% | Population Pyknosed Nuclei (%) [6]: 9% and 7% | Population Tubulin-Different-Phenotype (%) [6]: 4% and 6% | Total Cell Count [6]: 419 and 242
